Assay results published in ChEMBL document CHEMBL1133551, “Non-depolarizing neuromuscular blocking activity of bisquaternary amino di- and tripeptide derivatives” (J Med Chem, 2000).

What was measured:
Monkey [1] = test: Inhibitory potency in anesthetized rhesus monkeys; format: functional; settings: Cercopithecidae, in Macaca mulatta
Felis catus [2] = test: Duration (90%) measured for NMB activity in anesthetized cats; format: functional
In short: (§1)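 Anesthetized, ventilated cats, tibialis anterior twitch evoked by sciatic nerve stimulation at 0.1 Hz; iv doses giving 80-95% block. Onset is injection to the first maximally depressed twitch. Duration is injection to 90% spontaneous recovery relative to predrug twitch.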

Felis catus [3] = test: Inhibitory potency in anesthetized cats; format: functional
In short: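 Cats of either sex (1.9-2.6 kg), anesthetized i.p. with α-chloralose 80 mg/kg plus pentobarbitone 5 mg/kg and ventilated with room air, 37 ± 1 °C. Sciatic nerve stimulated at 0.1 Hz (0.25-ms supramaximal pulses), tibialis anterior twitch recorded. Increasing doses given iv (jugular) at 30-60-min intervals.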

Felis catus [4] = test: Onset time was measured for NMB activity in anesthetized cats; format: functional; in short: as §1
Felis catus [5] = test: Inhibition of superior cervical nerve-induced contractions of the nictitating membrane in anesthetized cats; Pre- and post-block increases in twitch tension and short-lived muscle fasciculations 20-30 s after dosing; format: functional, organism-based
In short: (§2)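 Anesthetized cats. Every 100 s the vagus nerve was stimulated for 10 s at 2-5 Hz to evoke bradycardia, and the cervical sympathetic nerve was stimulated to evoke nictitating membrane contraction. Near the end of experiments, logarithmically increasing iv doses were given at 100-s intervals. Doses giving 50% block were obtained by regression and interpolation.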

Monkey [6] = test: Onset time was measured for NMB activity in anesthetized rhesus monkeys; format: functional, Cercopithecidae
In short: (§3)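 Anesthetized, ventilated Rhesus monkeys; iv dosing at 3 × the 90% blocking dose. Onset is injection to the first maximally depressed twitch. Duration is injection to 90% spontaneous recovery versus predrug twitch.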

Gallus gallus [7] = species: Gallus gallus; test: Dose causing 50% block of muscle twitch in isolated chick biventer cervicis muscle (Increase in baseline tension); settings: Muscle tissue, read-out: ED50 (the source's name)
Felis catus [8] = test: Recovery time (25-75 %) measured for NMB activity in anesthetized cats; format: functional, organism-based; in short: as §1
Monkey [9] = test: Recovery time (25-75 %) measured for NMB activity in anesthetized rhesus monkeys; format: functional, organism-based; settings: Cercopithecidae; in short: as §3
Monkey [10] = test: Duration (90%) measured for NMB activity in anesthetized rhesus monkeys; format: functional, Cercopithecidae; in short: as §3
Felis catus [11] = species: Felis catus; test: Inhibition of superior cervical nerve-induced contractions of the nictitating membrane; format: functional; in short: as §2
Gallus gallus [12] = species: Gallus gallus; test: (§4) Dose causing 50% block of muscle twitch in isolated chick biventer cervicis muscle; format: functional, Muscle tissue
In short: (§5)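 Isolated chick biventer cervicis nerve-muscle preparation; bath fluid gassed with 5% CO2 in O2, pH 7.4. Motor nerves stimulated at 0.1 Hz with 0.2-ms rectangular pulses at supramaximal voltage to give indirect twitches. Concentration-twitch inhibition lines fitted by least squares, and the concentration producing 50% twitch block (µM) was read off.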

Felis catus [13] = species: Felis catus; test: Inhibition of stimulated vagus nerve-induced bradycardia; format: functional; in short: as §2
Felis catus [14] = test: Inhibition of stimulated vagus nerve-induced bradycardia in anesthetized cats; format: functional; in short: as §2
[15] = as §4; format: functional; settings: Gallus gallus, Muscle tissue; read-out: ED50 (the source's name); in short: as §5
Gallus gallus [16] = species: Gallus gallus; test: -logED50 value for chick biventer determined.; format: functional; in short: as §5
Felis catus [17] = test: Inhibitory potency in anesthetized cats, and Onset time is reported; format: functional
In short: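 Anesthetized cats (alpha-chloralose/pentobarbitone i.p., ventilated, 37 ± 1 °C). Tibialis anterior twitch evoked via sciatic nerve at 0.1 Hz, 0.25-ms supramaximal pulses. Increasing i.v. (jugular) doses at 30-60-min intervals. ED50 interpolated from log dose lines over 15-85% block. Onset, from injection to first maximally depressed twitch, measured at doses giving 80-95% block.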

[18] = Dose causing 50% block of muscle twitch in isolated chick biventer cervicis muscle (Increase in baseline tension); settings: Gallus gallus, Muscle tissue; read-out: ED50 (the source's name)
Felis catus [19] = test: Inhibition of superior cervical nerve-induced contractions of the nictitating membrane in anesthetized cats; format: functional
In short: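 Cats of either sex (1.9-2.6 kg), anesthetized with i.p. alpha-chloralose 80 mg/kg plus pentobarbitone 5 mg/kg, ventilated to keep arterial pH 7.3-7.4, 37 ± 1 °C. Nictitating membrane contractions evoked by cervical sympathetic nerve stimulation, recorded every 100 s. Logarithmically increasing doses injected into the jugular vein at 100-s intervals; 50%-blocking dose obtained by regression and interpolation.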

Structure (SMILES)	Duration (Felis catus [2]) [min]	ED50 (Felis catus [3]) [µmol/kg]	Onset (Felis catus [4]) [min]	Recovery (Felis catus [8]) [min]	ED50 (Felis catus [14]) [µmol/kg]	pCB50 (Gallus gallus [16])	further results
C[N+](C)(C)CCOC(=O)CCC(=O)OCC[N+](C)(C)C [SUXAMETHONIUM]	5.7	0.11	1.7	1.9			ED90 (Monkey [1]): 5.04 µmol/kg; ED50 (Felis catus [5]): Pre- and post-block increases in twitch tension and short-lived muscle fasciculations 20-30 s after dosing; Onset (Monkey [6]): 1.5 min; EC50 (Gallus gallus [7]): 540 nM; Recovery (Monkey [9]): 2.9 min; Duration (Monkey [10]): 9.7 min
O=C(C[N+]1(Cc2ccc([N+](=O)[O-])cc2)CCCCC1)NC(Cc1ccccc1)C(=O)NCC[N+]1(Cc2ccc([N+](=O)[O-])cc2)CCOCC1.[Br-].[Br-] (stereo unspecified)		10.1					ED50 (Felis catus [11]): > 11.2 µmol/kg; ED50 (Gallus gallus [12]): 19.8 µM; ED50 (Felis catus [13]): 0.8 µmol/kg
C[N+](C)(C)CC(=O)NCC(=O)NCC[N+]1(C)CCOCC1							EC50 (Gallus gallus [12]; Gallus gallus, Muscle tissue, read-out: ED50 (the source's name)): > 390 µM
COc1ccc(CC2c3cc(OC)c(OC)cc3CC[N+]2(C)CCC(=O)OCCCCCOC(=O)CC[N+]2(C)CCc3cc(OC)c(OC)cc3C2Cc2ccc(OC)c(OC)c2)cc1OC (stereo unspecified)	19.4	0.1	5.8	5.9	1.6		EC50 (Gallus gallus [7]): 410 nM
C[N+]1(CCNC(=O)C(Cc2ccccc2)NC(=O)C[N+]2(C)CCCCC2)CCOCC1 (stereo unspecified)						3.39	EC50 [15]: 407 µM
CC(=O)O[C@H]1C[C@@H]2CC[C@@H]3[C@H](CC[C@@]4(C)[C@H]3C[C@H]([N+]3(C)CCCCC3)[C@@H]4OC(C)=O)[C@@]2(C)C[C@@H]1[N+]1(C)CCCCC1 [PANCURONIUM]	11.7		4.1	4	0.07	6.7	ED50 (Felis catus [17]): 0.03 µmol/kg; EC50 [18]: 200 nM
C=CC[N+]1([C@H]2C[C@H]3[C@@H]4CC[C@H]5C[C@H](O)[C@@H](N6CCOCC6)C[C@]5(C)[C@H]4CC[C@]3(C)[C@H]2OC(C)=O)CCCC1 [ROCURONIUM]	8.3		2	2.9	2.17	6.12	ED50 (Felis catus [19]): 0.16 µmol/kg; ED50 (Felis catus [17]): 0.25 µmol/kg; Onset (Monkey [6]): 3.1 min; Recovery (Monkey [9]): 5 min; Duration (Monkey [10]): 13.6 min; EC50 [18]: 760 nM
